{"source": "ChEMBL document CHEMBL1154695", "about": "(J Med Chem, 2009)", "key": {"[1]": {"test": "Inhibition of HCV NS3/4A protease", "design": "species or system Hepacivirus hominis"}, "[2]": {"tested_on": "Plasma", "test": "Stability in rat plasma relative to telaprevir", "assay_type": "ADME, cell-free", "summary_of_the_method": "(§1)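 Rat, dog or human plasma was preincubated at 37 °C and spiked from DMSO stock to a final 1 or 10 μM (final DMSO 1%), in triplicate with shaking. Control was 0.1 M potassium phosphate pH 7.4. Sampling was at 0–120 min (rat, dog) or 0–180 min (human, buffer). Samples were acidified, extracted with ethyl acetate and run on chiral LC-MS/MS (MRM). Epimerization was scored by initial rate and k_H/k_D.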"}, "[3]": {"test": "Stability in boric acid-potassium chloride buffer of pH 9", "assay_type": "physicochemical", "summary_of_the_method": "(§2)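 Start concentration 0.25 mg/mL, followed over time at pH 7 in water, pH 7 phosphate (0.05 M) or pH 9 borate (0.1 M). Aliquots were drawn at intervals and HPLC measured the parent and the P1-(R) epimer VRT-394. k_obs is the sum of the forward and reverse epimerization rate constants; relative rate is taken against pH 7 water.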"}, "[4]": {"test": "Stability in rat plasma assessed as compound epimerization at 10 uM", "assay_type": "ADME, cell-free", "summary_of_the_method": "as §1"}, "[5]": {"tested_on": "Plasma", "test": "Stability in human plasma relative to telaprevir", "assay_type": "ADME, cell-free", "summary_of_the_method": "as §1"}, "[6]": {"test": "Terminal half life in Sprague-Dawley rat at 10 mg/kg, po", "assay_type": "ADME, organism-based", "design": "dose 10 mg/kg, route oral", "settings": "in vivo, read-out: beta t1/2 (converted)", "summary_of_the_method": "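Male Sprague-Dawley rats with cannulas received 10 mg/kg by gavage at 1 mg/mL (10 mL/kg) in a solid dispersion (HPMC-AS/SLS) taken up in 1% HPMC-AS and 10% vitamin E TPGS. Blood was drawn from 0.25 to 24 h into EDTA; plasma was acidified and assayed by LC/MS/MS. Parameters came from noncompartmental analysis.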"}, "[7]": {"tested_on": "Plasma", "test": "Stability in human plasma assessed as conversion to VRT-394 at 1 uM after 1 hr"}, "[8]": {"tested_on": "Plasma", "test": "Stability in dog plasma relative to telaprevir", "assay_type": "ADME, cell-free, Canis lupus familiaris", "summary_of_the_method": "as §1"}, "[9]": {"tested_on": "Hepatitis C virus", "test": "Antiviral activity against HCV by viral replicon assay", "assay_type": "functional, Hepacivirus hominis"}, "[10]": {"test": "Stability in potassium phosphate buffer of pH 7", "assay_type": "physicochemical", "summary_of_the_method": "as §2"}, "[11]": {"tested_on": "Plasma", "test": "Stability in human plasma assessed as conversion to VRT-394 at 10 uM after 1 hr", "assay_type": "ADME, cell-free", "settings": "1 µM, in the assay text read “1 uM” for “10 uM”"}, "[12]": {"test": "Chemical stability assessed as compound epimerization in potassium phosphate buffer of pH 7", "assay_type": "physicochemical", "summary_of_the_method": "as §2"}}, "data": [{"smiles": "CCC[C@@H](NC(=O)[C@@H]1[C@H]2CCC[C@H]2CN1C(=O)[C@@H](NC(=O)[C@@H](NC(=O)c1cnccn1)C1CCCCC1)C(C)(C)C)C(=O)C(=O)NC1CC1", "values": [{"measurement": "Ki", "setting": "[1]", "value": "> 1000", "unit": "nM"}]}, {"smiles": "[2H][C@@](CCC)(NC(=O)[C@@H]1[C@H]2CCC[C@H]2CN1C(=O)[C@@H](NC(=O)[C@@H](NC(=O)c1cnccn1)C1CCCCC1)C(C)(C)C)C(=O)C(=O)NC1CC1", "values": [{"measurement": "Ki", "setting": "[1]", "value": 20, "unit": "nM"}, {"measurement": "Activity", "setting": "[2]", "value": "Stable"}, {"measurement": "Activity", "setting": "[3]", "value": "Stable"}, {"measurement": "half-life at 10 µM", "setting": "[4]", "value": "> 4", "unit": "h"}, {"measurement": "Activity", "setting": "[5]", "value": "Stable"}, {"measurement": "half-life", "setting": "[6]", "value": 1.5, "unit": "h"}, {"measurement": "Activity", "setting": "[7]", "value": 10, "unit": "%"}, {"measurement": "Activity", "setting": "[8]", "value": "Stable"}, {"measurement": "IC99", "setting": "[9]", "value": 4, "unit": "µM"}, {"measurement": "Activity", "setting": "[10]", "value": "Stable"}]}, {"smiles": "CCC[C@H](NC(=O)[C@@H]1[C@H]2CCC[C@H]2CN1C(=O)[C@@H](NC(=O)[C@@H](NC(=O)c1cnccn1)C1CCCCC1)C(C)(C)C)C(=O)C(=O)NC1CC1", "values": [{"measurement": "Activity", "setting": "[11]", "value": 35, "unit": "%"}, {"measurement": "half-life", "setting": "[12]", "value": 35, "unit": "h"}, {"measurement": "IC99", "setting": "[9]", "value": 3.3, "unit": "µM"}]}]}
